{"data": "Measured values of several laboratories", "SP140": "SP140 (Homo sapiens, UniProt Q13342)", "ANKK1": "Ankyrin repeat and protein kinase domain-containing protein 1 (ANKK1, Homo sapiens, UniProt Q8NFD2)"}
{"Compound": "Oc1c(Br)cc(Oc2ccc(Br)cc2Br)cc1Br", "target": "Sulfotransferase 1E1 (SULT1E1, Homo sapiens, UniProt P49888)", "assay": "enzyme activity, substrate", "measurement": "Km", "result": "4.23 µM"}
{"Compound": "Cc1cnc(Nc2ccc(OCCN3CCCC3)cc2)nc1Nc1cccc(S(=O)(=O)NC(C)(C)C)c1", "target": "SP140", "assay": "thermal stability, DSF", "setting": "10 µM", "measurement": "ΔTm", "result": "-0.01 °C"}
{"Compound": "CC(C)(C)c1nc(-c2cccc(NS(=O)(=O)c3c(F)cccc3F)c2F)c(-c2ccnc(N)n2)s1", "target": "Cyclin-dependent kinase 1, with cyclin E1 (CDK1, Homo sapiens, UniProt P06493)", "assay": "enzyme activity, inhibitor, radiometric", "setting": "1 µM", "measurement": "remaining activity", "result": "57%"}
{"Compound": "Nc1ncnc2occ(-c3ccc(NC(=O)Nc4cc(C(F)(F)F)ccc4F)cc3)c12", "target": "ANKK1", "assay": "cell-free assay", "setting": "20 µM", "measurement": "remaining signal", "result": "3.6%"}
{"Compound": "CN(C)C1CCN(CC#Cc2nn(C3CCCC3)c3nc(NCc4ccccc4)ncc23)C1 (stereo not shown)", "target": "Proto-oncogene tyrosine-protein kinase Src (SRC, Homo sapiens, UniProt P12931)", "assay": "enzyme activity, inhibitor, FRET", "setting": "0.1 µM", "measurement": "inhibition", "result": "-1%"}
{"Compound": "Cc1ccc(S(=O)(=O)Nc2ccc(-n3nc(C(F)(F)F)cc3C(F)(F)F)cc2)cc1", "target": "Calcium release-activated calcium channel protein 1 (Rattus norvegicus, UniProt Q5M848)", "assay": "ion current, inhibitor, patch clamp", "system": "RBL-2H3", "setting": "3 µM", "measurement": "remaining activity", "result": "60%"}
{"Compound": "Oc1ccc(-c2nc(-c3ccncc3)c(-c3ccc(F)cc3)[nH]2)cc1", "target": "SP140", "assay": "thermal stability, DSF", "setting": "10 µM", "measurement": "ΔTm", "result": "0.36 °C"}
{"Compound": "OCc1cc(C(O)CNCCCCCCOCCCCc2ccccc2)ccc1O (stereo not shown)", "target": "C-X-C chemokine receptor type 4 (CXCR4, Homo sapiens, UniProt P61073)", "assay": "calcium signal, antagonist", "system": "U87.CD4.CXCR4", "setting": "0.8 µM", "measurement": "inhibition", "result": "9%"}
{"Compound": "Cc1ccc(C(=O)Nc2ccc(CN3CCN(C)CC3)c(C(F)(F)F)c2)cc1C#Cc1cnc2cccnn12", "target": "ANKK1", "assay": "cell-free assay", "setting": "23.5 nM", "measurement": "remaining signal", "result": "56%"}
{"Compound": "Cc1cc2c(cc1N1C(=O)c3cccc4c(Cl)ccc(c34)C1=O)n(C)c(=O)n2C", "target": "SP140", "assay": "thermal stability, DSF", "setting": "10 µM", "measurement": "ΔTm", "result": "-0.9 °C"}
{"Compound": "CC(C)(O)[C@H]1CC[C@H](Nc2ccc3ncc(-c4cccc(C(F)(F)F)c4)n3n2)CC1", "target": "Cyclin-dependent kinase 1, with cyclin E (CDK1, Homo sapiens, UniProt P06493)", "assay": "enzyme activity, inhibitor", "setting": "1 µM", "measurement": "remaining activity", "result": "107%"}
{"Compound": "CCCOc1ccc(OC)c(F)c1C(=O)c1ccc(C(=O)N[C@@H]2CNC[C@H]2NC(=O)c2ccc3[nH]ncc3c2)cc1", "target": "Serine/threonine-protein kinase Sgk2 (SGK2, Homo sapiens, UniProt Q9HBY8)", "assay": "enzyme activity, inhibitor", "setting": "0.5 µM", "measurement": "remaining activity", "result": "16%"}
{"Compound": "CC(C)(C)c1nc2c(s1)c1nc(N)ncc1c1ccc(NS(=O)(=O)c3c(F)cccc3F)c(F)c12", "target": "Cyclin-dependent kinase 1, with cyclin A2 (CDK1, Homo sapiens, UniProt P06493)", "assay": "enzyme activity, inhibitor, radiometric", "setting": "1 µM", "measurement": "remaining activity", "result": "100%"}
